{"data": "Assay results pooled from the literature", "note": "Compare with care: the assays were run in different laboratories."}
{"SMILES": "Cc1cc(C)c(N2CCN(c3c(C)cc(C)cc3C)C2=[Se])c(C)c1", "cell line": "HCT-15", "test": "cell growth or viability, MTT", "conditions": "72 h", "measurement": "IC50", "value": "10.2 µM"}
{"SMILES": "NS(=O)(=O)c1cc(C(=O)O)c(NCc2ccco2)cc1Cl", "cell line": "human PBMC", "test": "cell migration, inhibitor", "measurement": "IC50", "value": "~1 µM"}
{"SMILES": "O=C(Oc1ccc(Br)cc1)[c-]1cccc1.[Fe+2].c1cc[cH-]c1", "cell line": "MCF-10A", "test": "cell growth or viability, MTT", "conditions": "72 h", "measurement": "IC50", "value": "353 µM"}
{"SMILES": "O=C(O)CCCc1ccc(N(CCCl)CCCl)cc1", "cell line": "MCF-10A", "test": "cell growth or viability, CCK-8", "conditions": "48 h", "measurement": "IC50", "value": "> 50 µM"}
{"SMILES": "CN1CCCN=C1/C=C/c1cccs1", "cell line": "human PBMC", "test": "cell migration", "conditions": "10 µM", "measurement": "inhibition", "value": "76%"}
{"SMILES": "Cn1cncc1[C@@](N)(c1ccc(Cl)cc1)c1ccc2c(c1)c(-c1cccc(Cl)c1)cc(=O)n2C", "cell line": "CAL-27", "test": "cell growth or viability", "conditions": "72 h", "measurement": "IC50", "value": "9.78 µM"}
{"SMILES": "[Se]=c1n(C2CCCCC2)ccn1C1CCCCC1", "cell line": "HCT-15", "test": "cell growth or viability, MTT", "conditions": "72 h", "measurement": "IC50", "value": "14.2 µM"}
{"SMILES": "O=C(c1cc(Cl)c(Cl)[nH]1)c1c(O)cccc1O", "cell line": "MDCK", "test": "cell growth or viability, MTT", "conditions": "72 h", "measurement": "IC50", "value": "1.3 µg/mL"}
{"SMILES": "CCCCCCc1ccc(O)cc1O", "cell line": "human PBMC", "test": "cell migration", "conditions": "10 µM", "measurement": "inhibition", "value": "57%"}
{"SMILES": "COc1cc2c3c(n(CCCNCCO)c(=O)c2cc1OC)-c1cc2c(cc1C3=O)OCO2", "cell line": "HOP-62", "test": "cell growth or viability", "measurement": "GI50", "value": "0.02 µM"}
{"SMILES": "O=C(O)c1ccccc1NCc1ccco1", "cell line": "human PBMC", "test": "cell migration", "conditions": "10 µM", "measurement": "inhibition", "value": "82%"}
{"SMILES": "CCCCCCCCCCCCCCCC[N+](C)(C)C", "cell line": "MDCK", "test": "cell growth or viability, MTT", "measurement": "IC50", "value": "9 µM"}
{"SMILES": "N[C@@H](Cc1ccc(N(CCCl)CCCl)cc1)C(=O)O", "cell line": "MCF-10A", "test": "cell growth or viability, CCK-8", "conditions": "48 h", "measurement": "IC50", "value": "> 50 µM"}
{"SMILES": "O=C(Oc1ccc(-n2cccc2)cc1)[c-]1cccc1.[Fe+2].c1cc[cH-]c1", "cell line": "MCF-10A", "test": "cell growth or viability, MTT", "conditions": "72 h", "measurement": "IC50", "value": "1.8 µM"}
{"SMILES": "O=C(O)c1cc(S(=O)(=O)NCc2ccco2)c(Cl)cc1N1CCCCC1", "cell line": "human PBMC", "test": "cell migration", "conditions": "10 µM", "measurement": "inhibition", "value": "42%"}
{"SMILES": "O=C(O)C(Cl)Cl", "cell line": "HCT-15", "test": "cell growth or viability, MTT", "conditions": "72 h", "measurement": "IC50", "value": "> 50 µM"}
